# Results: the M2OR odorant receptor database
# Experiments:
# Details in all cases: stereoisomer not certain
# OR2M7 (Homo sapiens) = target: T1, OR2M7 (Homo sapiens) (UniProt Q8NG81)
# T1 sequence (whole entry): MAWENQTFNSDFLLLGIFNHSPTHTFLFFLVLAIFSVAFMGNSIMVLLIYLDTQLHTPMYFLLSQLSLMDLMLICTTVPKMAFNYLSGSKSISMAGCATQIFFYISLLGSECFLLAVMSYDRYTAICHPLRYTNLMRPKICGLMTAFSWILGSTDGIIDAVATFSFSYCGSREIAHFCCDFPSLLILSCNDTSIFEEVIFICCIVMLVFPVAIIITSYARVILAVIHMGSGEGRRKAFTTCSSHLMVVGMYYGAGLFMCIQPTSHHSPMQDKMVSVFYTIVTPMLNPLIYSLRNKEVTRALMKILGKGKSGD
# Outline: (§1)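 Assay methods differ from source to source, frequently being transient luciferase assays in mammalian cell lines. For each receptor–molecule pair, the label responsive (active) applies when the original authors judged the measured signal statistically different from baseline, and non-responsive (inactive) applies otherwise.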
# OR2M5 G255A = tested on: OR2M5 G255A
# Chain of OR2M5 G255A (as listed by the source, stated change not applied): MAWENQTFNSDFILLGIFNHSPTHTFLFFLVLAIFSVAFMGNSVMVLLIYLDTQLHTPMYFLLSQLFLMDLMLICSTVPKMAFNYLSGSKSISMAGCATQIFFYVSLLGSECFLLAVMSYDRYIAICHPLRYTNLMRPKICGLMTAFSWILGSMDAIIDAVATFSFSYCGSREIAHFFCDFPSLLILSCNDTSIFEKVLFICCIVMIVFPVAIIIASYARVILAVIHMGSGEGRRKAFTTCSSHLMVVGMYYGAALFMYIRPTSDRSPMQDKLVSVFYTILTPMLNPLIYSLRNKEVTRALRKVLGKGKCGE
# Outline: as §1
# OR2M5 L273M = tested on: OR2M5 L273M
# Chain of OR2M5 L273M (as listed by the source, stated change not applied): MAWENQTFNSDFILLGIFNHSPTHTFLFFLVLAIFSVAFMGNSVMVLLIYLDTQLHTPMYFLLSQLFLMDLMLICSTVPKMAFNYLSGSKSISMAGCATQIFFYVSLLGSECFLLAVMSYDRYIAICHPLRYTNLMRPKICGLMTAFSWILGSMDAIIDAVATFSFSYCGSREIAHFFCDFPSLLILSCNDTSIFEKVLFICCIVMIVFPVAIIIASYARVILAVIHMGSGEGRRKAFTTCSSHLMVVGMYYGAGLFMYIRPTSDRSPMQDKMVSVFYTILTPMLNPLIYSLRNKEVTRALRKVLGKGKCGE
# Outline: as §1
# OR2M5 M154T = tested on: OR2M5 M154T
# Chain of OR2M5 M154T (as listed by the source, stated change not applied): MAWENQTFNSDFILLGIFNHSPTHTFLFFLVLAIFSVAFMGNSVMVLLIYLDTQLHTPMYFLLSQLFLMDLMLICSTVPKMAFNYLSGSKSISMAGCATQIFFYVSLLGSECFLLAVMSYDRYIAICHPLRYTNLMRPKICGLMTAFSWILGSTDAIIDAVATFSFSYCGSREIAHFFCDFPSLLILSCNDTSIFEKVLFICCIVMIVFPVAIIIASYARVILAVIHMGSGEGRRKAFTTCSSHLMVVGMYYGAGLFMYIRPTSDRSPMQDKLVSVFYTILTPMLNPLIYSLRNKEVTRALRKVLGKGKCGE
# Outline: as §1
# OR2M5 S119A = tested on: OR2M5 S119A
# Chain of OR2M5 S119A (as listed by the source, stated change not applied): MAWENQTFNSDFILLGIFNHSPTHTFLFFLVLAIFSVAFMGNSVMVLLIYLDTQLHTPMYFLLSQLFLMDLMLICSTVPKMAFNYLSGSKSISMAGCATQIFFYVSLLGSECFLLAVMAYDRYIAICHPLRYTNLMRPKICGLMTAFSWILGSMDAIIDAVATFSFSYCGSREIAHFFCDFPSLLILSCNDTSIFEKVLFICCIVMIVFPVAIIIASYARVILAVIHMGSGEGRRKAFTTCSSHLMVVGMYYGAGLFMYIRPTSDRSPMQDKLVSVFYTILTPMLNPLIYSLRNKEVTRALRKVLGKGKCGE
# Outline: as §1
# [1] = tested on: OR2M5 V105T A156G A160V G255A
# Outline: as §1
# [2] = tested on: OR2M5 V105T A156G G255A L273M
# Outline: as §1
# OR2M5 V105T A156G G255A = tested on: OR2M5 V105T A156G G255A
# Outline: as §1
# [3] = tested on: OR2M5 V105T A156G V198I G255A
# Outline: as §1
# OR2M5 V105T A156G = tested on: OR2M5 V105T A156G
# Outline: as §1
# OR2M5 V105T G255H = tested on: OR2M5 V105T G255H
# Outline: as §1
# OR2M5 V105T M154T G255A = tested on: OR2M5 V105T M154T G255A
# Outline: as §1
# [4] = tested on: OR2M5 V105T S119A A156G G255A
# Outline: as §1
# OR2M5 V105T = tested on: OR2M5 V105T
# Chain of OR2M5 V105T (as listed by the source, stated change not applied): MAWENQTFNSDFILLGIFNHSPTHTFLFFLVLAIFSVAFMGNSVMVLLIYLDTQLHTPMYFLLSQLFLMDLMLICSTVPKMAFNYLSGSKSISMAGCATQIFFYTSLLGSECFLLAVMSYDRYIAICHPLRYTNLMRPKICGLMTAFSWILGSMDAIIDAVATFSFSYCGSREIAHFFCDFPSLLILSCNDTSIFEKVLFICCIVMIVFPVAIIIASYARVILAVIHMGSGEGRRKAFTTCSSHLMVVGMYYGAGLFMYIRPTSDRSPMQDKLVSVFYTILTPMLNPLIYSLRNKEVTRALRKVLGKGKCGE
# Outline: as §1
# OR2M5 V198I = tested on: OR2M5 V198I
# Chain of OR2M5 V198I (as listed by the source, stated change not applied): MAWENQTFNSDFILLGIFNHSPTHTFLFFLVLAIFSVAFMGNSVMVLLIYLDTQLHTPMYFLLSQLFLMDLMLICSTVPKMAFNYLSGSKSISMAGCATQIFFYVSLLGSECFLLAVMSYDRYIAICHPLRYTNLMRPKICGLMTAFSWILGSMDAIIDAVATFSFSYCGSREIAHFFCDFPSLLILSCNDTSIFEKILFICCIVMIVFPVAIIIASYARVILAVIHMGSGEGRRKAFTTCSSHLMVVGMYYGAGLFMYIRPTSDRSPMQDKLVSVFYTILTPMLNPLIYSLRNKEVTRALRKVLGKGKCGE
# Outline: as §1
# OR2S2 (Homo sapiens) = target: T2, OR2S2 (Homo sapiens) (UniProt Q9NQN1)
# T2 sequence (whole entry): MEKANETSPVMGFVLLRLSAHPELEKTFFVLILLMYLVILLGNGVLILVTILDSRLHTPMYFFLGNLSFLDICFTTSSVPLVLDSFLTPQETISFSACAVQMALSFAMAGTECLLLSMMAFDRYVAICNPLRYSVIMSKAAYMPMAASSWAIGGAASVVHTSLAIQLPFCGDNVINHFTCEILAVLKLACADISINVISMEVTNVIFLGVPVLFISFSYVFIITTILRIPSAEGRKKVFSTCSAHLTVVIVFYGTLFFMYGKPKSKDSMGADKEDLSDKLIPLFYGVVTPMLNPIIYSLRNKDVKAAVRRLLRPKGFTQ
# Outline: as §1
# OR2T1 (Homo sapiens) = target: T3, OR2T1 (Homo sapiens) (UniProt O43869)
# T3 sequence (whole entry): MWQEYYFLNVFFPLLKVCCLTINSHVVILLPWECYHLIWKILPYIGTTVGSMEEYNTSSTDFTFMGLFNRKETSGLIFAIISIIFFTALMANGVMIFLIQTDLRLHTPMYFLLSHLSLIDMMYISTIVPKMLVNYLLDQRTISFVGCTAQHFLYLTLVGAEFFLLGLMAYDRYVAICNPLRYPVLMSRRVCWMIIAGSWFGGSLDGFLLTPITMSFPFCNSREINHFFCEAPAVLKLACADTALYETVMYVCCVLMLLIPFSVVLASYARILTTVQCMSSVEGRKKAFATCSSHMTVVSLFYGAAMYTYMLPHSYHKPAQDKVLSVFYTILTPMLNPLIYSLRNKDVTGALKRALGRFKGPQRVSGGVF
# Outline: as §1
# OR2T10 (Homo sapiens) = target: T4, OR2T10 (Homo sapiens) (UniProt Q8NGZ9)
# T4 sequence (whole entry): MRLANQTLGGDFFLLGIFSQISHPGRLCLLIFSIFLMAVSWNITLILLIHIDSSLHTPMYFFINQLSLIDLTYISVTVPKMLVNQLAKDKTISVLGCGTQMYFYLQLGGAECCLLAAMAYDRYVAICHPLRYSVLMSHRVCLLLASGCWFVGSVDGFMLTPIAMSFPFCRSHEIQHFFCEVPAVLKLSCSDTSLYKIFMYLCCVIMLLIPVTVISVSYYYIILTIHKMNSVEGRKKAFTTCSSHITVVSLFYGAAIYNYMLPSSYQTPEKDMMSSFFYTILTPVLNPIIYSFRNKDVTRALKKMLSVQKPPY
# Outline: as §1
# OR2M7 [5] = tested on: OR2M7
# Outline: as §1
# Target sequence in this assay (as listed by the source): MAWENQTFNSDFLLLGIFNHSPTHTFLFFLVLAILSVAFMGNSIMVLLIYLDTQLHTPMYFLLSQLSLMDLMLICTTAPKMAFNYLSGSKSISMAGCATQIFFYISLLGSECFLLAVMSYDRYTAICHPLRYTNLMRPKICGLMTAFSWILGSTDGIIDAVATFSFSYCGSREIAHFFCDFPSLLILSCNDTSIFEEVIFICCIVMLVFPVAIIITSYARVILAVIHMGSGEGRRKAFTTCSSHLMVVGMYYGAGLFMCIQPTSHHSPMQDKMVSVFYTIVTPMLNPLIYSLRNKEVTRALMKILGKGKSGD
# OR2M7 [6] = tested on: OR2M7; remark: listed apart in the source
# Outline: as §1
# Target sequence in this assay (as listed by the source): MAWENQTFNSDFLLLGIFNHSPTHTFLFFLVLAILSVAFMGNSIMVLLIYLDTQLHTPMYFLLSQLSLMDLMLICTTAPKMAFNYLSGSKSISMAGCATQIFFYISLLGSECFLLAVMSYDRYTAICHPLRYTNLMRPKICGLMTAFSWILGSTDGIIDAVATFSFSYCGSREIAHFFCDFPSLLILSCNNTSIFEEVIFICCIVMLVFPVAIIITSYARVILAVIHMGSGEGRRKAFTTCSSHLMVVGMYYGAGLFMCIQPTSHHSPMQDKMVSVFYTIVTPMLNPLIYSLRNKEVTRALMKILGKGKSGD
smiles,measurement,setting,value
O=C1CCOc2ccccc21,odorant receptor agonist call,OR2M7 (Homo sapiens),inactive
CCC(=O)O,odorant receptor agonist call,OR2M7 (Homo sapiens),inactive
CCCCCCCC(=O)[O-].[H+],odorant receptor agonist call,OR2M7 (Homo sapiens),inactive
CCCCCCCCC(=O)O,odorant receptor agonist call,OR2M7 (Homo sapiens),inactive
CCC(S)C(C)CO (stereo not drawn),odorant receptor agonist call,OR2M5 G255A,inactive
same,odorant receptor agonist call,OR2M5 L273M,inactive
same,odorant receptor agonist call,OR2M5 M154T,inactive
same,odorant receptor agonist call,OR2M5 S119A,inactive
same,odorant receptor agonist call,[1],inactive
same,odorant receptor agonist call,[2],inactive
same,odorant receptor agonist call,OR2M5 V105T A156G G255A,inactive
same,odorant receptor agonist call,[3],inactive
same,odorant receptor agonist call,OR2M5 V105T A156G,inactive
same,odorant receptor agonist call,OR2M5 V105T G255H,inactive
same,odorant receptor agonist call,OR2M5 V105T M154T G255A,inactive
same,odorant receptor agonist call,[4],inactive
same,odorant receptor agonist call,OR2M5 V105T,inactive
same,odorant receptor agonist call,OR2M5 V198I,inactive
same,odorant receptor agonist call,OR2M7 (Homo sapiens),inactive
same,odorant receptor agonist call,OR2S2 (Homo sapiens),inactive
same,odorant receptor agonist call,OR2T1 (Homo sapiens),inactive
same,odorant receptor agonist call,OR2T10 (Homo sapiens),inactive
O=C(c1ccccc1)c1ccccc1,odorant receptor agonist call,OR2M7 (Homo sapiens),inactive
COc1cc(C(=O)O)ccc1O,odorant receptor agonist call,OR2M7 (Homo sapiens),inactive
CCCCCCCCS,odorant receptor agonist call,OR2M7 (Homo sapiens),inactive
CC(=O)Oc1ccccc1,odorant receptor agonist call,OR2M7 (Homo sapiens),inactive
CCC(=O)C(=O)CC,odorant receptor agonist call,OR2M7 (Homo sapiens),inactive
O=C1Cc2ccccc2O1,odorant receptor agonist call,OR2M7 (Homo sapiens),inactive
CCCCOC=O,odorant receptor agonist call,OR2M7 (Homo sapiens),inactive
CCOC(=O)C(C)C,odorant receptor agonist call,OR2M7 (Homo sapiens),inactive
CC12CCC(CC1=O)C2(C)C (stereo not drawn),odorant receptor agonist call,OR2M7 (Homo sapiens),inactive
CCC(C(=O)O)c1ccccc1 (stereo not drawn),odorant receptor agonist call,OR2M7 (Homo sapiens),inactive
CCCCCCCCO,odorant receptor agonist call,OR2M7 (Homo sapiens),inactive
CCCCC(=O)O,odorant receptor agonist call,OR2M7 (Homo sapiens),inactive
CCCCCCCCCC(=O)[O-].[H+],odorant receptor agonist call,OR2M7 (Homo sapiens),inactive
CCCCCCCO,odorant receptor agonist call,OR2M7 (Homo sapiens),inactive
CCCCCCC(=O)[O-].[H+],odorant receptor agonist call,OR2M7 (Homo sapiens),inactive
C=C(C)C1CCC(C)C(=O)C1 (stereo not drawn),odorant receptor agonist call,OR2M7 (Homo sapiens),inactive
c1ccccc1,odorant receptor agonist call,OR2M7 (Homo sapiens),inactive
CCCCCC1=C(C)CCC1=O,odorant receptor agonist call,OR2M7 (Homo sapiens),inactive
CCCCCCC(C)=O,odorant receptor agonist call,OR2M7 (Homo sapiens),inactive
CCCCC(=O)CC,odorant receptor agonist call,OR2M7 (Homo sapiens),inactive
O=c1ccc2ccccc2o1,odorant receptor agonist call,OR2M7 (Homo sapiens),inactive
CCCCCC=O,odorant receptor agonist call,OR2M7 (Homo sapiens),inactive
CCCC(C)=O,odorant receptor agonist call,OR2M7 (Homo sapiens),inactive
CCCCCO,odorant receptor agonist call,OR2M7 (Homo sapiens),inactive
Cc1cnc(C)c(C)n1,odorant receptor agonist call,OR2M7 (Homo sapiens),inactive
same,odorant receptor agonist call,OR2S2 (Homo sapiens),inactive
same,odorant receptor agonist call,OR2T1 (Homo sapiens),inactive
same,odorant receptor agonist call,OR2T10 (Homo sapiens),inactive
CCC1OC(C)=C(O)C1=O (stereo not drawn),odorant receptor agonist call,OR2M7 (Homo sapiens),inactive
same,odorant receptor agonist call,OR2S2 (Homo sapiens),inactive
same,odorant receptor agonist call,OR2T1 (Homo sapiens),inactive
same,odorant receptor agonist call,OR2T10 (Homo sapiens),inactive
CC1=NC(C)C(C)S1 (stereo not drawn),odorant receptor agonist call,OR2M7 (Homo sapiens),inactive
same,odorant receptor agonist call,OR2S2 (Homo sapiens),inactive
same,odorant receptor agonist call,OR2T1 (Homo sapiens),inactive
same,odorant receptor agonist call,OR2T10 (Homo sapiens),inactive
C=CCOC(=O)CCCCCC,odorant receptor agonist call,OR2M7 (Homo sapiens),inactive
CCCCCC(=O)CC,odorant receptor agonist call,OR2M7 (Homo sapiens),inactive
CCCCOC(=O)C(C)OC(=O)CCC (stereo not drawn),odorant receptor agonist call,OR2M7 (Homo sapiens),inactive
CCCCCCC=CCCC=O,odorant receptor agonist call,OR2M7 (Homo sapiens),inactive
same,odorant receptor agonist call,OR2S2 (Homo sapiens),inactive
same,odorant receptor agonist call,OR2T1 (Homo sapiens),inactive
same,odorant receptor agonist call,OR2T10 (Homo sapiens),inactive
CC(=O)OCC=C(C)C,odorant receptor agonist call,OR2M7 (Homo sapiens),inactive
CCCCCC(S)C(C)CO (stereo not drawn),odorant receptor agonist call,OR2M7 (Homo sapiens),inactive
same,odorant receptor agonist call,OR2S2 (Homo sapiens),inactive
same,odorant receptor agonist call,OR2T1 (Homo sapiens),inactive
same,odorant receptor agonist call,OR2T10 (Homo sapiens),inactive
CCCCC(S)C(C)CO (stereo not drawn),odorant receptor agonist call,OR2M7 (Homo sapiens),inactive
same,odorant receptor agonist call,OR2S2 (Homo sapiens),inactive
same,odorant receptor agonist call,OR2T1 (Homo sapiens),inactive
same,odorant receptor agonist call,OR2T10 (Homo sapiens),inactive
CCCC(=O)C(C)=O,odorant receptor agonist call,OR2M7 (Homo sapiens),inactive
CC(CO)CS (stereo not drawn),odorant receptor agonist call,OR2M7 (Homo sapiens),inactive
same,odorant receptor agonist call,OR2S2 (Homo sapiens),inactive
same,odorant receptor agonist call,OR2T1 (Homo sapiens),inactive
same,odorant receptor agonist call,OR2T10 (Homo sapiens),inactive
CCCCCCO,odorant receptor agonist call,OR2M7 (Homo sapiens),inactive
CCCCCOC(=O)CCCCC,odorant receptor agonist call,OR2M7 (Homo sapiens),inactive
CC(C)=CCCC(C)CCO (stereo not drawn),odorant receptor agonist call,OR2M7 (Homo sapiens),active
CCCCCCCCCO,odorant receptor agonist call,OR2M7 (Homo sapiens),inactive
CCCCCC(=O)C(C)C(C)=O (stereo not drawn),odorant receptor agonist call,OR2M7 (Homo sapiens),inactive
same,odorant receptor agonist call,OR2S2 (Homo sapiens),inactive
same,odorant receptor agonist call,OR2T1 (Homo sapiens),inactive
same,odorant receptor agonist call,OR2T10 (Homo sapiens),inactive
CC1=C(O)C(=O)C(C)O1 (stereo not drawn),odorant receptor agonist call,OR2M7 (Homo sapiens),inactive
same,odorant receptor agonist call,OR2S2 (Homo sapiens),inactive
same,odorant receptor agonist call,OR2T1 (Homo sapiens),inactive
same,odorant receptor agonist call,OR2T10 (Homo sapiens),inactive
CC1CCCCCCCCCCCCC(=O)C1 (stereo not drawn),odorant receptor agonist call,OR2M7 (Homo sapiens),inactive
same,odorant receptor agonist call,OR2S2 (Homo sapiens),inactive
same,odorant receptor agonist call,OR2T1 (Homo sapiens),inactive
same,odorant receptor agonist call,OR2T10 (Homo sapiens),inactive
CCCCCCCCCCO,odorant receptor agonist call,OR2M7 (Homo sapiens),inactive
CCCCC(C)=O,odorant receptor agonist call,OR2M7 (Homo sapiens),inactive
CC(C)=CCCC(C)=CCO,odorant receptor agonist call,OR2M7 (Homo sapiens),active
same,odorant receptor agonist call,OR2M7 [5],active
same,odorant receptor agonist call,OR2M7 [6],inactive
same,odorant receptor agonist call,OR2T10 (Homo sapiens),inactive
CCCCCCCC(C)=O,odorant receptor agonist call,OR2M7 (Homo sapiens),inactive
CCCCCCOC(C)=O,odorant receptor agonist call,OR2M7 (Homo sapiens),inactive
CC1=C(O)C(=O)OC1C (stereo not drawn),odorant receptor agonist call,OR2M7 (Homo sapiens),inactive
same,odorant receptor agonist call,OR2S2 (Homo sapiens),inactive
same,odorant receptor agonist call,OR2T1 (Homo sapiens),inactive
same,odorant receptor agonist call,OR2T10 (Homo sapiens),inactive
CCCCCCCCCS,odorant receptor agonist call,OR2M7 (Homo sapiens),inactive
